Values after ≈ are worked out from the molar mass of the structure shown.
Columns and labels:
Escherichia coli [1] = test: Evaluated for the in vivo activity in mice against Escherichia coli 257; assay type: functional
Streptococcus pyogenes [2] = test: Minimum inhibitory concentration against Streptococcus pyogenes 4; assay type: functional
Procedure, shortened: (§1)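 Broth MIC determination: serial 2-fold dilutions in Mueller-Hinton broth by standard methodology; the lowest concentration inhibiting growth is reported as the MIC, in nmol/mL.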

[3] = Evaluated for its stability in phosphate buffer, pH 7.4 at 37 degrees Celsius as determined by HPLC analysis; assay type: physicochemical
Procedure, shortened: (§2)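 Compound solutions incubated at 37 °C, sampled at intervals; remaining starting material quantified by HPLC on PRP-1 column, UV 286 nm, mobile phase 0.01 M tetradecyltrimethylammonium bromide in 60% 0.067 M pH 7.4 phosphate buffer/40% acetonitrile; half-life reported.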

[4] = Evaluated for its stability in human serum at 37 degrees Celsius as determined by HPLC analysis; assay type: ADME, organism-based; procedure, shortened: as §2
Pseudomonas aeruginosa [5] = test: Evaluated for the minimum inhibitory concentration against Pseudomonas aeruginosa 18S/H ( Class Id beta-lactamase overproducer); assay type: functional
Procedure, shortened: (§3)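 MIC by serial 2-fold dilution in Mueller-Hinton broth; results given as minimum inhibitory concentrations (nmol/mL).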

[6] = Evaluated for its stability in rat blood at 37 degrees Celsius as determined by HPLC analysis; assay type: ADME, organism-based; procedure, shortened: as §2
Streptococcus pyogenes [7] = test: Evaluated for the in vivo activity in mice against streptococcus pyogenes 4; assay type: functional
Streptococcus pneumoniae [8] = test: Minimum inhibitory concentration against Streptococcus pneumoniae 6301; assay type: functional; procedure, shortened: as §1
[9] = Evaluated for its stability in rat serum at 37 degrees Celsius as determined by HPLC analysis; assay type: ADME, organism-based; procedure, shortened: as §2
[10] = Evaluated for its stability in monkey serum at 37 degrees Celsius as determined by HPLC analysis; assay type: ADME, cell-free; details: simiiformes; procedure, shortened: as §2
[11] = Evaluated for its stability in dog serum at 37 degrees Celsius as determined by HPLC analysis; assay type: ADME, organism-based, Canis lupus familiaris; procedure, shortened: as §2
Micrococcus luteus = test: Evaluated for in Vitro activity against Micrococcus luteus PCI; assay type: functional; procedure, shortened: as §3
[12] = Evaluated for its stability in dog blood at 37 degrees Celsius as determined by HPLC analysis; assay type: ADME, organism-based, Canis lupus familiaris; procedure, shortened: as §2
[13] = Evaluated for its stability in Mueller-Hinton broth at 37 degrees Celsius as determined by HPLC analysis; assay type: physicochemical; procedure, shortened: as §2
Pseudomonas aeruginosa [14] = test: Minimum inhibitory concentration against Pseudomonas aeruginosa ATCC 27853; assay type: functional; procedure, shortened: as §1
Escherichia coli [15] = test: Evaluated for in Vitro activity against Escherichia coli DC-O; assay type: functional; procedure, shortened: as §3
Staphylococcus aureus [16] = test: Minimum inhibitory concentration against Staphylococcus aureus 95 (Methicillin-resistant, high-level beta-lactamase producer); assay type: functional
Procedure, shortened: (§4)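 Serial 2-fold broth dilution in Mueller-Hinton broth, run by standard methodology; read-out is the minimum inhibitory concentration (MIC).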

Escherichia coli [17] = test: Evaluated for the minimum inhibitory concentration against Escherichia coli UB 1005; assay type: functional; procedure, shortened: as §3
[18] = Evaluated for its stability in phosphate buffer, pH 6.5 at 37 degrees Celsius as determined by HPLC analysis; assay type: physicochemical; procedure, shortened: as §2
Streptococcus pneumoniae [19] = test: Evaluated for in Vitro activity against Streptococcus pneumoniae 6301; assay type: functional; procedure, shortened: as §3
Proteus vulgaris [20] = test: Minimum inhibitory concentration against Proteus vulgaris 1028 BC (Class Ic beta-lactamase overproducer); assay type: functional; procedure, shortened: as §1
Pseudomonas aeruginosa [21] = test: Evaluated for the minimum inhibitory concentration against Pseudomonas aeruginosa 18S/H (Class Id beta-lactamase overproducer); assay type: functional; procedure, shortened: as §3
Proteus vulgaris [22] = test: Evaluated for the minimum inhibitory concentration against Proteus vulgaris 1028 BC (Class Ic beta-lactamase overproducer; assay type: functional; procedure, shortened: as §3
Enterobacter cloacae [23] = test: Evaluated for the minimum inhibitory concentration against Enterobacter cloacae P99 ( Class Ia beta-lactamase overproducer); assay type: functional; procedure, shortened: as §3
Proteus vulgaris [24] = test: Evaluated for the minimum inhibitory concentration against Proteus vulgaris 1028 BC; assay type: functional; procedure, shortened: as §4
Streptococcus pneumoniae [25] = test: In vitro antibacterial activity was determined against Streptococcus pneumoniae 6301; assay type: functional; procedure, shortened: as §1
Staphylococcus aureus [26] = test: In vitro antibacterial activity was determined against Staphylococcus aureus 1059B ( inducible, high level beta-lactamase producer); assay type: functional; procedure, shortened: as §1
Streptococcus pyogenes [27] = test: In vitro antibacterial activity was determined against Streptococcus pyogenes 4; assay type: functional; procedure, shortened: as §1
Proteus mirabilis = test: In vitro antibacterial activity was determined against Proteus mirabilis 90; assay type: functional; procedure, shortened: as §3
Citrobacter freundii = test: In vitro antibacterial activity was determined against Citrobacter freundii BS-16; assay type: functional; procedure, shortened: as §3
Staphylococcus aureus [28] = test: In vitro antibacterial activity was determined against Staphylococcus aureus ATCC 29213 (inducible, low level beta-lactamase producer); assay type: functional; procedure, shortened: as §4
Enterococcus faecalis = test: In vitro antibacterial activity was determined against Enterococcus faecalis ATCC 29212; assay type: functional; procedure, shortened: as §3
Staphylococcus aureus [29] = test: In vitro antibacterial activity was determined against Staphylococcus aureus 1059B (inducible, high level beta-lactamase producer); assay type: functional; procedure, shortened: as §4
Enterobacter cloacae [30] = test: In vitro antibacterial activity was determined against Enterobacter cloacae P99 (Class Ia beta-lactamase overproducer); assay type: functional; procedure, shortened: as §3
Staphylococcus aureus [31] = test: In vitro antibacterial activity was determined against Staphylococcus aureus 95 (Methicillin-resistant, high-level beta-lactamase producer); assay type: functional; procedure, shortened: as §4
Pseudomonas aeruginosa [32] = test: In vitro antibacterial activity was determined against Pseudomonas aeruginosa 18S/H (Class Id beta-lactamase overproducer); assay type: functional; procedure, shortened: as §1
Serratia marcescens = test: In vitro antibacterial activity was determined against Serratia marcescens 1071; assay type: functional; procedure, shortened: as §1
Escherichia coli [33] = test: In vitro antibacterial activity was determined against Escherichia coli TEM-1 (TEM-1 (class IIIa) beta-lactamase producer); assay type: functional; procedure, shortened: as §3
Proteus vulgaris [34] = test: In vitro antibacterial activity was determined against Proteus vulgaris 1028 BC (Class Ic beta-lactamase overproducer; assay type: functional; procedure, shortened: as §3

CO/N=C(/C(=O)N[C@@H]1C(=O)N2C(C(=O)O)=C(COC(=O)c3cn(CCF)c4c(F)c(N5CCN(C)CC5)c(F)cc4c3=O)CSC12)c1csc(N)n1 (stereo not given in full)
ED50 (Escherichia coli [1]): 1.8 mg/kg
MIC (Streptococcus pyogenes [2]): 0.031 mg/L (≈ 0.0405 µM)
half-life [3]: 3 h
half-life [4]: 6.3 h
MIC (Pseudomonas aeruginosa [5]): 4 mg/L (≈ 5.23 µM)
half-life [6]: 5.8 h
ED50 (Streptococcus pyogenes [7]): 8.8 mg/kg
MIC (Streptococcus pneumoniae [8]): < 0.008 mg/L
half-life [9]: 4.5 h
half-life [10]: 5.7 h
half-life [11]: 3.9 h
MIC (Micrococcus luteus; read-out: MIC): 0.0746 µM (≈ 0.0571 µg/mL)
half-life [12]: 3.4 h
half-life [13]: 3.4 h
MIC (Pseudomonas aeruginosa [14]): 8 mg/L (≈ 10.5 µM)
MIC (Escherichia coli [15]; read-out: MIC): 0.299 µM (≈ 0.229 µg/mL)
MIC (Staphylococcus aureus [16]): 2 mg/L (≈ 2.62 µM)
MIC (Escherichia coli [17]): 0.12 mg/L (≈ 0.157 µM)
half-life [18]: 6.9 h
MIC (Streptococcus pneumoniae [19]; read-out: MIC): 0.0187 µM (≈ 0.0143 µg/mL)
MIC (Proteus vulgaris [20]): 0.25 mg/L (≈ 0.327 µM)

CN1CCN(c2c(F)cc3c(=O)c(C(=O)OCC4=C(C(=O)O)N5C(=O)[C@@H](NC(=O)/C(=N/OC(C)(C)C(=O)O)c6csc(N)n6)C5SC4)cn(CCF)c3c2F)CC1 (stereo not given in full)
MIC (Streptococcus pyogenes [2]): 0.5 mg/L (≈ 0.597 µM)
MIC (Streptococcus pneumoniae [8]): 0.5 mg/L (≈ 0.597 µM)
MIC (Pseudomonas aeruginosa [21]): > 128 mg/L
MIC (Pseudomonas aeruginosa [14]): 8 mg/L (≈ 9.56 µM)
MIC (Proteus vulgaris [22]): 0.5 mg/L (≈ 0.597 µM)
MIC (Staphylococcus aureus [16]): 4 mg/L (≈ 4.78 µM)

CCn1cc(C(=O)OCC2=C(C(=O)O)N3C(=O)[C@@H](NC(=O)/C(=N/OC)c4csc(N)n4)C3SC2)c(=O)c2cc3c(cc21)OCO3 (stereo not given in full)
MIC (Pseudomonas aeruginosa [21]): 16 mg/L (≈ 24.4 µM)
MIC (Pseudomonas aeruginosa [14]): 128 mg/L (≈ 195 µM)
MIC (Proteus vulgaris [22]): 0.25 mg/L (≈ 0.381 µM)
MIC (Staphylococcus aureus [16]): 4 mg/L (≈ 6.09 µM)

CCn1cc(C(=O)OCC2=C(C(=O)O)N3C(=O)[C@@H](NC(=O)COc4ccccc4)C3SC2)c(=O)c2cc(F)c(N3CCN(C=O)CC3)cc21 (stereo not given in full)
MIC (Enterobacter cloacae [23]): 2 mg/L (≈ 2.88 µM)
MIC (Pseudomonas aeruginosa [5]): 8 mg/L (≈ 11.5 µM)
MIC (Pseudomonas aeruginosa [14]): 128 mg/L (≈ 185 µM)
MIC (Staphylococcus aureus [16]): 2 mg/L (≈ 2.88 µM)
MIC (Escherichia coli [17]): 128 mg/L (≈ 185 µM)
MIC (Proteus vulgaris [20]): 4 mg/L (≈ 5.77 µM)

O=C(O)c1cn(-c2ccc(F)cc2)c2cc3c(cc2c1=O)OCO3
MIC (Streptococcus pyogenes [2]): > 128 mg/L
MIC (Streptococcus pneumoniae [8]): 64 mg/L (≈ 196 µM)
MIC (Pseudomonas aeruginosa [21]): 0.5 mg/L (≈ 1.53 µM)
MIC (Proteus vulgaris [22]): 0.5 mg/L (≈ 1.53 µM)
MIC (Staphylococcus aureus [16]): 1 mg/L (≈ 3.06 µM)

CCn1cc(C(=O)OCC2=C(C(=O)O)N3C(=O)[C@@H](NC(=O)/C(=N/OC)c4csc(N)n4)C3SC2)c(=O)c2cc(F)c(N3CCN(C=O)CC3)cc21 (stereo not given in full)
MIC (Pseudomonas aeruginosa [21]): 32 mg/L (≈ 43.1 µM)
MIC (Pseudomonas aeruginosa [14]): > 128 mg/L
MIC (Staphylococcus aureus [16]): 8 mg/L (≈ 10.8 µM)
MIC (Proteus vulgaris [20]): 8 mg/L (≈ 10.8 µM)

CCn1cc(C(=O)OCC2=C(C(=O)O)N3C(=O)[C@@H](NC(=O)Cc4cccs4)C3SC2)c(=O)c2cc3c(cc21)OCO3 (stereo not given in full)
MIC (Pseudomonas aeruginosa [21]): 8 mg/L (≈ 13.4 µM)
MIC (Pseudomonas aeruginosa [14]): > 128 mg/L
MIC (Staphylococcus aureus [16]): 4 mg/L (≈ 6.69 µM)
MIC (Proteus vulgaris [20]): 0.25 mg/L (≈ 0.418 µM)

O=C(COc1ccccc1)N[C@@H]1C(=O)N2C(C(=O)O)=C(COC(=O)c3cn(-c4ccc(F)cc4)c4cc5c(cc4c3=O)OCO5)CSC12 (stereo not given in full)
MIC (Streptococcus pyogenes [2]): 2 mg/L (≈ 2.97 µM)
MIC (Pseudomonas aeruginosa [5]): 64 mg/L (≈ 95 µM)
MIC (Streptococcus pneumoniae [8]): 1 mg/L (≈ 1.48 µM)
MIC (Proteus vulgaris [24]): 64 mg/L (≈ 95 µM)
MIC (Pseudomonas aeruginosa [14]): > 128 mg/L
MIC (Staphylococcus aureus [16]): 64 mg/L (≈ 95 µM)

CCn1cc(C(=O)OCC2=C(C(=O)O)N3C(=O)[C@@H](NC(=O)COc4ccccc4)C3SC2)c(=O)c2ccc(C)nc21 (stereo not given in full)
MIC (Streptococcus pneumoniae [25]): < 0.008 mg/L
MIC (Staphylococcus aureus [26]): 0.5 mg/L (≈ 0.864 µM)
MIC (Streptococcus pyogenes [27]): 0.063 mg/L (≈ 0.109 µM)
MIC (Proteus mirabilis): 32 mg/L (≈ 55.3 µM)

CCn1cc(C(=O)O)c(=O)c2cc(F)c(-n3cccc3)cc21 [IRLOXACIN]
MIC (Citrobacter freundii): 64 mg/L (≈ 213 µM)
MIC (Streptococcus pneumoniae [25]): 16 mg/L (≈ 53.3 µM)
MIC (Staphylococcus aureus [28]): 0.125 mg/L (≈ 0.416 µM)
MIC (Enterococcus faecalis): 2 mg/L (≈ 6.66 µM)
MIC (Staphylococcus aureus [29]): 0.125 mg/L (≈ 0.416 µM)
MIC (Enterobacter cloacae [30]): 0.5 mg/L (≈ 1.67 µM)
MIC (Staphylococcus aureus [31]): 0.125 mg/L (≈ 0.416 µM)
MIC (Pseudomonas aeruginosa [32]): 64 mg/L (≈ 213 µM)
MIC (Serratia marcescens): 0.5 mg/L (≈ 1.67 µM)
MIC (Escherichia coli [33]): 1 mg/L (≈ 3.33 µM)
MIC (Streptococcus pyogenes [27]): > 128 mg/L
MIC (Proteus vulgaris [34]): 0.5 mg/L (≈ 1.67 µM)
MIC (Proteus mirabilis): 64 mg/L (≈ 213 µM)

CO/N=C(\C(=O)N[C@@H]1C(=O)N2C(C(=O)O)=C(COC(C)=O)CS[C@H]12)c1csc(N)n1 [CEFOTAXIME]
ED50 (Escherichia coli [1]): 1.7 mg/kg
MIC (Streptococcus pyogenes [2]): < 0.008 mg/L
ED50 (Streptococcus pyogenes [7]): 5.2 mg/kg
MIC (Streptococcus pneumoniae [8]): 0.016 mg/L (≈ 0.0351 µM)
MIC (Pseudomonas aeruginosa [21]): 128 mg/L (≈ 281 µM)
MIC (Pseudomonas aeruginosa [14]): 64 mg/L (≈ 141 µM)
MIC (Proteus vulgaris [22]): 16 mg/L (≈ 35.1 µM)
MIC (Staphylococcus aureus [16]): 32 mg/L (≈ 70.3 µM)
MIC (Escherichia coli [17]): 0.06 mg/L (≈ 0.132 µM)

CO/N=C(/C(=O)N[C@@H]1C(=O)N2C(C(=O)O)=C(CO)CSC12)c1csc(N)n1 (stereo not given in full)
MIC (Micrococcus luteus): 0.597 µM (≈ 0.247 µg/mL)
MIC (Escherichia coli [15]): 0.597 µM (≈ 0.247 µg/mL)
MIC (Streptococcus pneumoniae [19]): 0.0746 µM (≈ 0.0308 µg/mL)

From ChEMBL document CHEMBL1125107, “Cephalosporin 3'-quinolone esters with a dual mode of action” (J Med Chem, 1990)
